According to article PMC3584523 (International Journal of Oncology, 2011):
“Also recorded” adds a separate entry of the source. Values belong to the compound of their own block, whether it stands above or below them.

Experiments:
[1] = molecular target: T1, human recombinant LPA1 receptor (Homo sapiens, UniProt Q92633); test: Calcium flux assay, antagonism of LPA-induced calcium flux; type: cell-based; conditions: for IC50: read-out: IC50, inhibition of LPA-induced calcium flux, human LPA1-expressing Chem-1 cells, 1 μM Oleoyl LPA
[2] = molecular target: T1, human recombinant LPA1 receptor; test: Calcium flux assay, LPA1 agonist activity; type: cell-based; conditions: human LPA1-expressing Chem-1 cells; for agonist activity at the LPA1 receptor (calcium flux): 0.0045–10 μM
In short: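 Chem-1 stable cell line expressing human recombinant LPA1, loaded with Fluo-4 NW. Test compound, the racemic reference or oleoyl-LPA reference agonist was added as an eight-point 3-fold serial dilution starting at 10 μM (0.0045–10 μM), and calcium flux stimulation was measured. The reference agonist's EC80 was derived from its dose-response.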

LPA3 = molecular target: T2, LPA3 (Homo sapiens, UniProt Q9UBY5); test: Antagonist activity at LPA3; type: cell-based; conditions: read-out: IC50, antagonist activity at LPA3
T2 sequence (Q9UBY5 1-353): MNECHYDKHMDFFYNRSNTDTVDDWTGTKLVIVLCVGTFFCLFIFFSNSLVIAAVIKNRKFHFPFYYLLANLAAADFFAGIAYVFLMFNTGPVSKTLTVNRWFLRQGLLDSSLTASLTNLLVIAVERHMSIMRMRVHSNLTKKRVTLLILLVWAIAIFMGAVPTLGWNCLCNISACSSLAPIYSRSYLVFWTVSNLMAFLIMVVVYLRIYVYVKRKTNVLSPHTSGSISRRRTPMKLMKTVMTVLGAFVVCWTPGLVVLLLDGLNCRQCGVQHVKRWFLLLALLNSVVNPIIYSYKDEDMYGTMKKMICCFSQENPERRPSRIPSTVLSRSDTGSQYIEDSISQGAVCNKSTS

[3] = system: 4T1 mouse mammary cancer cells; test: LPA-induced cell invasion assay; type: cell-based; conditions: LPA 5 μM as chemoattractant; Debio 0719 1 and 5 μM; 24 h
In short: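 4T1 cells were grown in DMEM with 10% FBS and penicillin/streptomycin at 37°C, 5% CO2. 2×10^5 cells were placed in the upper compartment of Matrigel-coated 8-μm filter chambers with or without test compound. LPA with 1% FBS was in the lower chamber. After 24 h at 37°C, cells that crossed the filter were fixed, stained and counted in 10 random fields (×40) and reported as cells/mm2.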

[4] = Pharmacokinetic study in male CD-1 mice; type: in vivo, mouse
In short: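 Male CD-1 mice received test compound in 10% DMA, 5% Cremophor EL and 85% saline. It was given either as an intravenous 5 mg/kg bolus into the jugular vein or by oral gavage at 50 mg/kg. Retro-orbital blood was taken into sodium heparin, n=3 per time point. Plasma was spiked with methanol and lovastatin internal standard, vortexed, centrifuged and measured by LC/MS. Parameters are given as means.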

4T1 cells [5] = test: Orthotopic 4T1 mammary fat pad model, treatment day 0 to 14; type: in vivo, mouse
4T1 cells [6] = test: Orthotopic 4T1 model, adjuvant treatment day 15 to 35; type: in vivo, mouse; conditions: 25 or 50 mg/kg per os twice daily after tumor resection at day 14
In short: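 To count disseminated tumour cells, marrow was flushed from tibias and femurs and plated in complete medium with 6-thioguanine 10 μM, which only the naturally resistant 4T1 cells survive. After two weeks the clones were fixed, stained and counted, and reported as clones/mm2.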

[7] = system: breast cancer cell-mediated bone metastases; conditions: treatment of bone metastatic animals; cited from earlier work

T1 sequence (Q92633 whole entry): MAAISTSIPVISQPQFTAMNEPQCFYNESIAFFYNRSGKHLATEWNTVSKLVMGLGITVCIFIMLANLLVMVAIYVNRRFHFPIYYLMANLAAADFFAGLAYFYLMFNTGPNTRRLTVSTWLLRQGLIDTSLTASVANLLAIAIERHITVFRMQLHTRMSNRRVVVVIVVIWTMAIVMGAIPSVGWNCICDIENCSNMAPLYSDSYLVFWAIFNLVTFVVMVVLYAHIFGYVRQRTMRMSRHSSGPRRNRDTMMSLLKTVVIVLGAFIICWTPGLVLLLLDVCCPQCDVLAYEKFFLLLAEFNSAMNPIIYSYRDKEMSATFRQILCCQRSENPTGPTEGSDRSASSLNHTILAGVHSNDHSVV

IC50 [1]: 2800 nM | agonist activity at the LPA1 receptor (calcium flux) [2]: no agonist activity
Structure (SMILES): Cc1noc(-c2ccc(CSCCC(=O)O)cc2)c1NC(=O)O[C@@H](C)c1ccccc1Cl [Debio 0719-425(S)]

Structure (SMILES): Cc1noc(-c2ccc(CSCCC(=O)O)cc2)c1NC(=O)O[C@H](C)c1ccccc1Cl [Debio 0719]
potency relative to Ki16425 at inhibiting LPA1-induced calcium flux ([1]; ratio of IC50 values): 2 fold | IC50 [1]: 60 nM | agonist activity at the LPA1 receptor (calcium flux) [2]: no agonist activity; also recorded: did not demonstrate any agonist effects | IC50 (LPA3): 660 nM | LPA-induced 4T1 cell invasion [3]: dose-dependently blocked | tolerability after oral exposure [4]: well tolerated | Plasma clearance ([4]; intravenous 5 mg/kg): 111 mL/min/kg | Time to maximum concentration ([4]; intravenous 5 mg/kg): 0.08 h | plasma concentration by 4 h ([4]; intravenous 5 mg/kg): ~ 1 nM | Bioavailability ([4]; oral 50 mg/kg): 14.41 % EF | Time to maximum concentration ([4]; oral 50 mg/kg): 0.25 h | plasma concentration by 8 h ([4]; oral 50 mg/kg): ~ 10 nM | time of peak plasma concentration ([4]; oral 50 mg/kg): 15 min | oral bioavailability ([4]; oral 50 mg/kg, no unit in text): 14.41 | inhibition of number of lung metastasis foci (4T1 cells [5]; 50 mg/kg per os twice daily, day 0 to 14, sacrifice day 35, p=0.022): 62% | inhibition of total area of lung metastases (4T1 cells [5]; 50 mg/kg per os twice daily, day 0 to 14, sacrifice day 35, p=0.029): 89% | tolerability (mouse weight gain, deleterious effects) (4T1 cells [5]; 25 and 50 mg/kg per os twice daily, day 0 to 14, female BALB/c mice): well tolerated; also recorded: did not induce noticeable deleterious effects | burden (weight) of resected primary tumors vs untreated (4T1 cells [5]; 25 and 50 mg/kg per os twice daily, day 0 to 14, tumors resected day 14): no difference | rescue of 4T1-DTCs from bone marrow (4T1 cells [5]; either high or low dose, day 0 to 14, sacrifice day 35): not able to rescue any 4T1-DTCs | reduction in the area of lung metastasis foci (4T1 cells [5]; lower dosing (25 mg/kg per os twice daily), day 0 to 14, p=0.053): did not reach statistical significance | expression of mitotic marker Ki-67 in primary tumors vs untreated (4T1 cells [5]; per os twice daily, day 0 to 14, immunohistochemistry): similar | number of 4T1-DTCs rescued from bone marrow vs vehicle (4T1 cells [6]): no statistically significant difference

IC50 [1]: 130 nM | agonist activity at the LPA1 receptor (calcium flux) [2]: no agonist activity | IC50 (LPA3): 2300 nM
Structure (SMILES): Cc1noc(-c2ccc(CSCCC(=O)O)cc2)c1NC(=O)OC(C)c1ccccc1Cl (centres unmarked) [Ki16425, reference compound]
progression of bone metastases [7]: inhibits efficiently the progression of bone metastases

EC50 ([2]; read-out: EC50, stimulation of calcium flux): 490 nM
Structure (SMILES): CCCCCCCC/C=C\CCCCCCCC(=O)OC[C@@H](O)COP(=O)(O)O [oleoyl LPA, Lysophosphatidic acid (LPA, Oleoyl C18:1), reference compound]
